Bioassay records (PubChem BioAssay)
An excerpt weighted towards active compounds, which were near 2.3% of everything screened.
PAD4 FP inh – blocks human protein arginine deiminase 4. Q9UM07. recombinant PAD4, RCA probe fluorescence polarization. inhibition, % at 6.36 µM. hit rate 0.41% among 330,000. AID 485272;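 active = percent inhibition above a cutoff equal to the mean of all tested compounds plus 3 SD, cut at about 15% in these data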;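 also: 0% = PAD4 with RCA probe and DMSO and 100% = probe without PAD4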
Target sequence (Q9UM07 whole entry, looked up): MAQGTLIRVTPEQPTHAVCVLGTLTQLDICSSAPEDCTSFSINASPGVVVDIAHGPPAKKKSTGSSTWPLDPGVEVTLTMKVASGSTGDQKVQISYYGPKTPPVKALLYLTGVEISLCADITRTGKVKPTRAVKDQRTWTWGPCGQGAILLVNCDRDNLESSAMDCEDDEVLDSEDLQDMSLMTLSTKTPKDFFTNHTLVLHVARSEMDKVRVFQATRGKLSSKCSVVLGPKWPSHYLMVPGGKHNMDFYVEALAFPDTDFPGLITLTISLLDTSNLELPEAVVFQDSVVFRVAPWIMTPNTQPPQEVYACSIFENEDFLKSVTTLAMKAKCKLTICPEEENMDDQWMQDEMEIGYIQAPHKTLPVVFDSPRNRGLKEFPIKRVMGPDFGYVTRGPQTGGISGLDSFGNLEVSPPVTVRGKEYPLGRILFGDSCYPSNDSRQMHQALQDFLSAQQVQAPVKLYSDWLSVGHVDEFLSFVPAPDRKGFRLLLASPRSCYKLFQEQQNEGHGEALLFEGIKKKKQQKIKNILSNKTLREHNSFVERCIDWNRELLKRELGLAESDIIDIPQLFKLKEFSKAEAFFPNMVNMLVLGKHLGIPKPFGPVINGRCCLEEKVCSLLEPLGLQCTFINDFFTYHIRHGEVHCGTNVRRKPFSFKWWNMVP
PME-1 inh – PME-1 (human) inhibition; recombinant PME-1, FP-Rh probe fluorescence polarization; inhibition, % at 5.9 µM; hit rate 0.53% among 320,000;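 active = inhibition above the campaign mean of all compounds plus 3 SD, cut at about 26% in these data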;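 also: competitive labeling of PME-1 active site by serine hydrolase directed probe; 0% = PME-1 with DMSO and 100% = wells lacking PME-1 enzyme; inhibitors block probe labeling so polarization falls and inhibition rises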
GSTO1 inh – GSTO1 inhibition, counter-screen for RBBP9 inhibitors; AID 1974; P78417; hit rate 1.1% among 300,000; inhibition, % at 5.96 µM; recombinant GSTO1, activity-based probe fluorescence polarization;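 active = inhibition above the campaign mean inhibition plus 3 SD, cut at about 35% in these data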;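 also: 0% = GSTO1-1 with DMSO and 100% = wells lacking GSTO1-1 enzyme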
PRMT1 inh – PRMT1 (human) inhibition, primary screen. inhibition, % at 2.79 µM. AID 652257. recombinant PRMT1, activity-based probe fluorescence polarization. hit rate 1.3% among 370,000;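 active = inhibition above about 21% made by adding two undisclosed values, limit read from the data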
RBBP9 inhibitor – human RBBP9 hydrolase inhibition; O75884; recombinant RBBP9, FP-Rh probe fluorescence polarization; inhibition, % at 7.94 µM; hit rate 0.2% among 220,000;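 active = inhibition above the campaign mean of all tested compounds plus 3 SD, cut at about 14% in these data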;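 also: plate controls were DMSO wells with RBBP9 for no effect and wells lacking RBBP9 protein for full effect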
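Assay system: recombinant human RBBP9; Reagent: Serine-hydrolase probe FP-Rh, 375 nM pre-mixing; Doses: 7.94 µM single dose, 0.794% DMSO; Incubation: 30 min then 45 min, 25 °C; Detection: fluorescence polarization (mP), excitation 525 nm, emission 598 nm; Evaluation: percent inhibition from mP, scaled between DMSO and no-protein wells.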
Fam108B inh – blocks mouse Fam108B hydrolase in RBBP9 counter-screen; recombinant Fam108B, FP-Rh probe fluorescence polarization; inhibition, % at 9.51 µM; hit rate 0.33% among 300,000;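 active = inhibition above the screen mean inhibition plus 3 SD, computed separately per campaign, cut at about 18% in these data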;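 also: inhibitors lower polarization as less probe binds the enzyme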
PRMT1 confirm – confirmation of human PRMT1 inhibitors | recombinant His-PRMT1, activity-based probe fluorescence polarization | AID 687036 | inhibition, % at 2.79 µM | shares compounds with PRMT1 inh | hit rate 42% among 3,300;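 active = mean inhibition across replicates above the hit cutoff derived for the earlier primary screen, cut at about 22% in these data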
Starred values were filed as active, the others as inactive; . = no result shown.

SMILES	PAD4 FP inh	PME-1 inh	GSTO1 inh	PRMT1 inh	RBBP9 inhibitor	Fam108B inh	PRMT1 confirm
COc1ccc2c(n1)Sc1nc3ccccc3nc1N2	-2	19	-3	78*	-2	2	20
CN1C(=O)CSC1=Nc1cccc(Cl)c1	-2	-1	7	0	.	-3	.
Cc1cc(C(=O)Nc2cc(C)on2)on1	0	-4	4	1	.	0	.
c1ccc(CNc2nc3ccccc3[nH]2)cc1	3	-2	5	2	-9	0	.
CCCC(=O)NC(c1cccs1)c1cc([N+](=O)[O-])c2cccnc2c1O (stereo not drawn)	-4	10	-4	5	-5	4	.
O=C(CSc1n[nH]c(=O)n1C1CC1)Nc1cc(Cl)ccc1Oc1ccccc1	0	-4	7	-2	0	-2	.
CCOc1ccc(N2C(=O)CC(NCCNc3ccc([N+](=O)[O-])cn3)C2=O)cc1 (stereo not drawn)	4	1	9	49*	2	2	7
CC(C)CN(C(=O)CSc1nc(-c2ccccc2)cn1N)c1c(N)n(Cc2ccccc2)c(=O)[nH]c1=O	-4	-3	4	26*	.	-1	10
CC1(C)Cc2c(c(N3CCOCC3)nc3sc(C(=O)Nc4ccc(Cl)cc4)c(N)c23)CO1	-7	1	2	53*	.	3	1
CC(=O)OCC1=C(C(=O)O)N2C(=O)C(NC(=O)COc3ccc(F)cc3)C2SC1 (stereo not drawn)	.	.	.	37*	.	.	48*
COc1ccc(C(=O)/C=C/C(=O)N(CC(=O)NC2CCCCC2)CC2CCCO2)c(O)c1 (stereo not drawn)	2	-2	0	34*	-10	0	41*
Nc1cccc(-c2cccc3nncn23)c1	.	.	.	-1	.	.	.
CN1CCN(CC(O)c2ccccc2)CC1 (stereo not drawn)	0	3	3	.	1	5	.
COC(=O)Cc1ccc(N(Cc2ccccc2F)S(=O)(=O)c2ccc(Cl)cc2)cc1	1	1	2	2	-5	-5	.
Cc1nccc(-c2cccc(N/N=C(\C#N)C(=O)c3ccccc3)c2)n1	-1	3	6	-1	1	5	.
CCOC(=O)[C@]12CCC=C1N(Cc1ccc(Cl)cc1Cl)C(=O)[C@H](CC(=O)NCc1ccc(C)o1)C2	.	.	.	35*	.	.	-3
COc1ccc(-c2cc(C(=O)Nc3ccccc3F)on2)cc1	2	-9	7	-2	2	-7	.
NC(=O)CN1C(=O)/C(=c2\sc3nc(=O)c(Cc4ccccc4)nn3c2=O)c2ccccc21	-1	-2	16	45*	-7	1	40*
O=C1NC(c2ccccc2)=N/C1=C/c1ccco1	-4	3	6	34*	-8	3	3
O=[N+]([O-])c1ccccc1C=NN1CCCCCC1	.	.	.	26*	.	.	5
COc1ccc(Cc2c(-c3ccco3)nc3ccc(Br)cn23)c(C)c1	.	.	.	31*	.	.	20
CCCCCC(=O)N(O)C1CC(=O)N(c2ccccc2)C1=O (stereo not drawn)	1	6	-5	84*	-1	-1	85*
CC(=O)Nc1ccc(S(=O)(=O)NC(C)C(=O)NC(C)c2ccccc2)cc1 (stereo not drawn)	12	5	1	44*	0	-3	55*
COc1ccc(CN(CC(=O)NCc2ccc(F)cc2)C(=O)CCC(=O)Nc2nccs2)cc1	0	3	1	-1	.	3	.
Cc1cc(NC(=O)CSc2ccc3nnc(-c4ccccc4)n3n2)no1	1	4	-6	-3	-6	4	.
SMILES	PAD4 FP inh	PME-1 inh	GSTO1 inh	PRMT1 inh	RBBP9 inhibitor	Fam108B inh	PRMT1 confirm
COc1ccccc1C(=O)N1CCN(c2ccc(N3CCOCC3)nn2)CC1	0	-2	4	38*	.	3	-5
Cc1ccc(NC(=O)CCC(=O)NNC(=S)Nc2ccccc2)c(C)c1	4	6	8	14	-8	-3	.
CC(C)NC(=O)c1sc2nc3c(c(-c4cccs4)c2c1N)CN(C)CC3	-5	2	-1	39*	-8	-1	8
COc1ccc(-c2cc(-c3ccccc3)c(C#N)c(S(C)=O)n2)cc1 (stereo not drawn)	-2	3	-32	6	0	-4	.
c1ccc(-c2noc(CN3CCOCC3)n2)cc1	-2	6	2	5	3	3	.
Cc1ccccc1CN1CCN(S(=O)(=O)c2cccc3nsnc23)CC1	-4	1	-5	-2	.	-10	.
COc1ccc(-c2cn(-c3ccc(C)c(C)c3)c(=S)[nH]2)cc1OC	2	3	-1	31*	.	-4	18
Cc1ccc(NC(=O)CCc2c(C)nn(-c3ccc(N4CCCCC4)nn3)c2C)cc1C	1	-1	6	1	.	-2	.
CC(=O)Oc1ccc2c(C)cc(=O)oc2c1	-2	0	0	-1	-6	0	.
O=C(CSC1CC(=O)N(CCc2ccccc2)C1=O)Nc1cccc(Cl)c1 (stereo not drawn)	2	1	1	54*	-13	3	54*
Cc1c(O)nc(SCC(=O)Nc2nccs2)n(-c2ccccc2F)c1=O	.	.	.	28*	.	.	18
CC(=O)Nc1ccc(S(=O)(=O)Nc2nc3ccccc3nc2Nc2ccc(C(=O)O)c(O)c2)cc1	5	.	.	16	.	.	.
O=C(Nc1ccccc1[N+](=O)[O-])NC1CCCCN(Cc2cccc(Cl)c2)C1=O (stereo not drawn)	.	.	.	-2	.	.	.
CN1CCN(C(=O)c2ccc3c(c2)N(C)C(=O)/C(=C/c2cccc(Cl)c2)S3)CC1	-1	21	-16	1	.	0	.
O=C(CSc1ccc(Br)cc1)NCC1(N2CCCCC2)CCCCC1	.	.	.	-1	.	.	.
CC1CCCC(NC2CCCCNC2=O)C1 (stereo not drawn)	-2	9	5	27*	2	-1	-7
CCCC(=O)OCCNc1cc(Sc2nc3ccccc3[nH]2)c2nonc2c1[N+](=O)[O-]	-2	8	16	67*	3	1	73*
Cc1cc(C)nc(SC(C(=O)O)c2ccccc2)n1 (stereo not drawn)	-1	11	0	2	2	0	.
Cc1ccc(C(CC(=O)c2ccco2)SCCO)cc1 (stereo not drawn)	2	-6	-3	28*	3	0	32*
CC(=O)C1=C(C)Nc2cc(C(F)(F)F)ccc2S1	-8	-1	2	28*	-6	-1	13
O=[n+]1c2c(n([O-])c3cc(F)c(N4CCCC4)cc31)CCC2	9	-7	7	35*	-6	-5	47*
O=C(CCNc1ccccc1)c1cccc([N+](=O)[O-])c1	3	1	16	36*	-3	5	30*
Cc1ccc(-n2nc(C(=O)O)c3ccccc3c2=O)cc1C	-4	-9	1	-2	-2	-3	.
Brc1ccc(C2NCCS2)cc1 (stereo not drawn)	0	4	-1	32*	1	3	7
COC(=O)c1ccc(N2CN=C(c3ccc(C)cc3)NC2=S)cc1	4	-1	-7	35*	-3	-1	-6
Cc1ccccc1S(=O)(=O)c1cc(C#N)c(=O)[nH]c1N	-5	-4	-3	1	7	1	.
Cc1csc(NC(=O)CSc2nnc(-c3ccccc3)o2)n1	-4	6	8	1	-3	-7	.
